A selection: hits, their analogues and other compounds. The true share with any hit is near 3.9%.
tim10-1 inh – growth inhibitors of tim10-1 mutant yeast, primary screen, luminescence, uHTS; AID 463190, 2010; inhibition, % at 20 µM; S. cerevisiae tim10-1 ts strain growth, BacTiter-Glo, 24 h; 2.2% of 330,000 active;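 active means inhibition of at least 40%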;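 further: mutant grown at 25 °C; 0% = DMSO wells with yeast and 100% = wells holding no yeast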
tim23-1 inh – growth inhibitors of tim23-1 mutant yeast, primary screen, luminescence, uHTS; S. cerevisiae tim23-1 growth, BacTiter-Glo luminescence, 24 h; inhibition, % at 20 µM; 1.3% of 330,000 active; AID 463212, 2010;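 active means growth inhibition of the mutant yeast at or above 50%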;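 further: temperature-sensitive mutant grown at 25 °C; plate controls were DMSO-treated mutant yeast for no effect and medium wells lacking yeast for full effect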
UPR XBP1 act – activators of adaptive XBP1 UPR arm, primary screen, cell-based, CHO-XBP1 luciferase reporter, luminescence, uHTS. IRE1-XBP1 UPR activation; percent of tunicamycin response, DMSO as zero. activation, % at 20 µM. 0.33% of 330,000 active;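 active means versus positive control, 20 µM dose yields 30% or more activation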;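 further: 100% = tunicamycin at 10 µg/mL and 0% = DMSO only wells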
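Assay system: CHO-XBP1 luciferase reporter cells; Schedule: 6 h treatment, 37 °C; Detection: glow luminescence from Steady-Glo reagent; Benchmarks: high control tunicamycin 10 µg/mL final, low control DMSO vehicle only.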
CHOP UPR activ – activators of apoptotic CHOP UPR arm, primary screen, cell-based, CHO-CHOP luciferase reporter, luminescence, uHTS; activation, % at 10 µM; UPR activation; percent of tunicamycin response over DMSO baseline; 0.34% of 330,000 active;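 active means at 10 µM dose, activation of 40% or more, normalized to positive control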;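 further: 100% = tunicamycin at 10 µg/mL and 0% = DMSO alone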
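System: CHO-CHOP luciferase reporter cell line; amount: 500 cells/well; buffer or medium: F12 medium containing 10% fetal bovine serum; incubation: 6 h compound exposure at 37 °C after overnight seeding; measured by: luciferase luminescence after 10 min with Steady-Glo reagent; evaluation: % reporter activation, DMSO baseline versus tunicamycin full activation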
TIM10 inh – growth inhibitors of isogenic TIM10 control yeast, primary screen, counter-screen for tim10-1 yeast inhibitor project, luminescence, uHTS; inhibition, % at 10 µM; 1.4% of 330,000 active; S. cerevisiae TIM10 strain growth, BacTiter-Glo luminescence, 24 h;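 active means inhibition of 40% or more at the single tested concentration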;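 further: wild-type TIM10 isogenic control strain grown at permissive 25 °C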
UPR CHOP confirm – activators of apoptotic CHOP UPR arm, confirmation, cell-based, CHO-CHOP luciferase reporter, single concentration; shares compounds with CHOP UPR activ; CHO-CHOP cells, CHOP-luciferase reporter luminescence; percent of tunicamycin response, DMSO as zero; activation, % at 10 µM; 64% of 1,000 active; AID 463112, 2010; in the data active means activation above about 33%;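 further: 0% = DMSO wells and 100% = tunicamycin 10 µg/mL wells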
XBP1 UPR conf – IRE1-XBP1 UPR arm activators, confirmation, cell-based, CHO-XBP1 luciferase reporter, luminescence, single concentration; shares compounds with UPR XBP1 act; activation, % at 20 µM; 63% of 1,000 active;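 active means reporter signal at least 30% of the positive control's activation in two or more of four replicate wells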;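 further: plate controls were DMSO negative control for no effect and tunicamycin 10 µg/mL positive control for full effect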
tim10-1 conf – growth inhibitors of tim10-1 mutant yeast, confirmation, single concentration, luminescence, S. cerevisiae; shares compounds with tim10-1 inh; S. cerevisiae tim10-1 ts strain growth, BacTiter-Glo, 24 h; inhibition, % at 20 µM; 56% of 7,400 active; AID 463213, 2010;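 active means inhibition of yeast growth at or above a set limit in either of two repeat tests at 20 µM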;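 further: tim10-1 mutant grown at permissive 25 °C to find synthetic lethal compounds; 0% = DMSO yeast wells and 100% = medium wells without yeast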
tim10 confirm – growth inhibitors of wild-type TIM10 yeast, confirmation, counter-screen for tim10-1 synthetic lethality project, single concentration, luminescence, S. cerevisiae. S. cerevisiae tim10 strain growth, BacTiter-Glo luminescence, 24 h. AID 463215, 2010. 63% of 4,600 active. shares compounds with TIM10 inh. inhibition, % at 10 µM;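 active means inhibition of yeast growth at or above a set limit in either of two replicates at 10 µM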;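 further: this counterscreen used the strain with wild-type TIM10; 0% = yeast with DMSO and 100% = medium wells lacking yeast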
Numbers without * were called inactive; . = not tested or not shown.

SMILES	tim10-1 inh	tim23-1 inh	UPR XBP1 act	CHOP UPR activ	TIM10 inh	UPR CHOP confirm	others
N#CC1(c2ccccc2)CCN(C2CC(=O)N(c3ccc(F)cc3)C2=O)CC1 (configuration not stated)	18	2	0	-1	6	.
Cc1ccc(N2C(=O)NC(=O)/C(=C/C=C/c3ccco3)C2=O)cc1	5	28	-4	168*	-13	119*
COc1ccccc1CNCCc1ccc(F)cc1	8	-4	2	0	6	.
CSc1ncc(/C=C2/C(=O)NC(=O)N(c3ccc(C)cc3)C2=O)cn1	0	-6	-3	-1	-2	.
COC(=O)C1=C(c2ccc(Cl)c(C(F)(F)F)c2)C[C@@H]2CC[C@H]1N2C(=O)NCc1cc(C)oc1C(F)(F)F	0	10	-3	-1	-10	.
O=c1c2ccccc2nc(/C=C/c2ccc([N+](=O)[O-])o2)n1-c1ccc(O)cc1	-4	-4	21	94*	0	37*
Cn1c(O)c(C=NC2CC3CCC2(C)C3(C)C)c(=O)[nH]c1=O (configuration not stated)	26	31	0	2	11	.
CC(C)C(=O)c1cn(Cc2ccc(C#N)cc2)c2ccccc12	25	18	-3	0	41*	.	tim10 confirm=8
O=C1N[C@H](Cc2ccccc2)C(=O)N2[C@@H]3[C@H](C[C@@H]12)c1ccccc1N3OOSc1ccccc1	31	24	-3	1	41*	.	tim10 confirm=25
Cc1cccc(-n2c(/C=C/c3ccc([N+](=O)[O-])o3)nc3ccccc3c2=O)c1	57*	27	12	43*	47*	37*	tim10-1 conf=51*;tim10 confirm=-1
O=C1NC(=O)N(c2ccccc2)C(=O)/C1=C\C=C\c1ccccc1	6	39	-1	175*	11	63*
CCCCn1c(N)c(C(=O)NCCN2CCOCC2)c2nc3ccccc3nc21	24	24	3	0	18	.
CCCCn1c(O)c(C=NC2CC3CCC2(C)C3(C)C)c(=O)[nH]c1=O (configuration not stated)	55*	25	0	1	38	.	tim10-1 conf=40*
COc1ccc(CN2CCN(C(=O)Cc3ccccc3)CC2)cc1Br	8	26	-2	1	-1	.
CO[C@@H]1C=CC23c4cc5c(cc4CO[C@]2(O)CN(C)[C@H]3C1)OCO5 (some centres not stated)	4	-14	0	-2	-2	.
COC(=O)C1=C(c2ccc3ccccc3c2)C[C@@H]2CC[C@H]1N2C(=O)NCCNC(C)=O	2	13	-1	3	0	.
O=C1NC(=S)NC(=O)C1=Cc1ccc(Br)s1	15	31	-5	72*	14	119*
CN1CCc2cc(O)cc3c2[C@H]1Cc1ccc(O)c(O)c1-3	0	-15	-6	-2	-15	.
CCc1ccc(N2C(=O)NC(=O)/C(=C\C=C\c3ccco3)C2=O)cc1	11	9	-4	167*	4	229*
C=C1C(=O)O[C@@H]2C[C@@H](C)[C@H]3C=CC(=O)[C@]3(O)C[C@@H]12	15	1	-4	61*	2	24
Cc1ccc(N2C(=O)NC(=O)/C(=C/c3cnn(-c4ccc(C)cc4)c3)C2=O)cc1	-9	7	3	87*	8	93*
CCN(CC)C(=O)c1ccc(NC(=O)CCCSc2ccccc2)cc1	6	16	-1	1	-37	.
N=Cc1c(O)n(-c2cccc(Cl)c2)c(=O)[nH]c1=O	3	-3	-2	40*	-10	-1
Cc1ccc(-c2cc(-c3ccc(C)cc3)[n+](-c3ccc(C(=O)[O-])cc3)c(-c3ccc(C)cc3)c2)cc1	12	-1	-3	3	-4	.
Cc1cc(C)[n+](CCCC[n+]2c(C)cc(C)cc2C)c(C)c1	-21	-25	0	2	-9	.
SMILES	tim10-1 inh	tim23-1 inh	UPR XBP1 act	CHOP UPR activ	TIM10 inh	UPR CHOP confirm	others
Cc1ccc(-c2cc(-c3ccccc3)cc(-c3ccccc3)[n+]2-c2ccccc2)cc1	24	21	-4	29	41*	.	tim10 confirm=35*
C[C@@H]1NCCc2cc(O)c(O)cc21	6	10	-6	-3	-4	.
Cn1cccc1/C=C1/C(=O)NC(=S)N(Cc2ccc(F)cc2)C1=O	-10	-5	17	34	84*	.	tim10 confirm=86*
COc1cc(C=C2C(=O)NC(=O)NC2=O)ccc1O	4	0	-1	-1	94*	.	tim10 confirm=-4
COc1ccc(NC(=O)c2cc([N+](=O)[O-])ccc2N2CCNCC2)cc1	-4	-10	-2	0	14	.
CCOCCCNC(=O)C1c2cc(OC)c(OC)cc2C(=O)N2CCCCC12 (configuration not stated)	7	-4	0	1	3	.
CCOc1ccc(N2C(=O)/C(=C\c3cccs3)C(=O)NC2=S)cc1	24	41	-7	268*	16	63*
Cc1ccc(-c2cc(-c3ccc(C)cc3)[n+](-c3ccccc3)c(-c3ccc(C)cc3)c2)cc1	43*	47	7	55*	15	69*	tim10-1 conf=23
O=C(COC(=O)Cc1ccccc1)NNC(=O)c1ccc([N+](=O)[O-])cc1	-3	5	-2	2	3	.

From PubChem BioAssay
